Legend:
[1] = Drug uptake in human HNT1 cells at 3.2 uM incubated for 30 mins in serum free medium followed by […] in compound-free medium by inverted fluorescence microscopic analysis; type: ADME, cell-based; conditions: hnt1, 0.5 h
Summary of the method: (§1)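 Confluent HNT1 cultures (passage 116) given 3.2 μM PS for 30 min in serum-free medium, then 5 h in serum-containing medium with PS, then 15 h chase in serum medium without PS. Fluorescence recorded at 100X with varied camera exposures and quantified digitally; pixel signal normalized to time and cell number.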

HN-85-1-3 [2] = experiment: Photodynamic therapy in human HN-85-1-3 cells assessed as induction of STAT3 cross-linking treated with compound followed by diode laser irradiation at 3 J/cm2 by immunoblot analysis; type: functional, cell-based
Summary of the method: (§2)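 Primary HN-85-1-3 tumor epithelial cells loaded with graded PS doses; uptake quantified by fluorescence before light. Dishes irradiated at 37°C with 665 nm diode laser, 6 mW/cm², 3 J/cm² total. Cells lysed in RIPA immediately after light; STAT3 crosslinking and EGFR analysed by SDS-PAGE immunoblot.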

[3] = Drug uptake in human HN-166 cells assessed as increase in drug retention retention at 3 uM in medium with 10% FBS incubated for 5 hrs followed by 40 hrs chase period by inverted fluorescence microscopic analysis; type: ADME, cell-based; conditions: hn-166, 5 h
Summary of the method: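 Five-day co-cultures of HN-143 tumor epithelial cells and HN-166 tumor fibroblasts, both primary head & neck tumor cultures grown on collagen-1 under selective media. PS in 10% FBS medium for 5 h, then 40 h chase without PS. Phase-contrast and fluorescence images taken at 100X with 500 ms exposure; signal normalized to recording time and cell number.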

[4] = Drug uptake in human FaDu clone 49 cells assessed as increase in drug retention at 1.6 uM in RPMI medium with 10% FBS followed by 48 hrs chase period by inverted fluorescence microscopic analysis
[5] = Drug uptake in liver of SCID mouse xenografted with FaDu cells at 0.47 to 0.125 micromol/kg, iv pretreated with compound followed by light irradiation at a dose of 135 J/cm2 and 75 mW/cm2 and measured at 24 hrs by IVIS analysis; type: ADME, organism-based; conditions: in vivo, dose 0.47-0.125 µmol/kg
Summary of the method: (§3)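 Female SCID mice bearing FaDu tumors 4–5 mm in diameter, 3 per group. PS in 1% Tween80/5% dextrose given iv at 0.47, 0.25 or 0.125 μmol/kg. IVIS whole-body fluorescence imaged at several time points; average radiant efficiency measured in tumor, liver and skin.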

[6] = Drug uptake in tumor of SCID mouse xenografted with human UMUC3 cells assessed as drug accumulation at 0.47 micromol/kg, iv pretreated with compound followed by light irradiation at a dose of 135 J/cm2 and 75 mW/cm2 measured after 6 hrs by IVIS analysis; type: ADME, organism-based, Neoplasm; conditions: in vivo, dose 0.47 µmol/kg
Summary of the method: (§4)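 Female SCID mice with UMUC3 flank/shoulder tumors, 3 per group. PS in 1% Tween80/5% dextrose given iv at 0.47, 0.25 or 0.125 μmol/kg. Whole-body fluorescence imaging by IVIS at several times after injection; average radiant efficiency measured in tumor, liver and skin.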

FaDu = experiment: Photosensitizing activity in human FaDu cells assessed as reduction in cell viability pretreated with compound for 24 hrs followed by light irradiation at 1 J/cm2 and measured after 48 hrs by MTT assay; type: functional, cell-based; conditions: light or radiation study
Summary of the method: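 Cells seeded at 0.01–0.05 x 10⁶ cells/ml; PS added 24 h after plating, top dose 1600 nM with 2-fold serial dilutions. Plates given 0 or 1 J/cm² light. MTT added 48 h later, formazan dissolved in DMSO, absorbance at 570 nm; IC50 from curve fitting.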

[7] = Drug uptake in human HNT1 cells at 3.2 uM incubated for 30 mins in DMEM media with 10% FBS followed by […] in compound-free medium by inverted fluorescence microscopic analysis; type: ADME, cell-based; conditions: hnt1, 0.5 h, in the assay text read “in serum-free medium” for “in DMEM media with 10% FBS”; summary of the method: as §1
[8] = Drug uptake in skin of SCID mouse xenografted with human UMUC3 cells at 0.125 micromol/kg, iv pretreated with compound followed by light irradiation at a dose of 135 J/cm2 and 75 mW/cm2 measured after 2 to 24 hrs by IVIS analysis; type: ADME, organism-based, Skin of body; conditions: in vivo, time 2-24 hrs, dose 0.125 µmol/kg; summary of the method: as §4
HN-85-1-3 [9] = experiment: Photodynamic therapy in human HN-85-1-3 cells assessed as degradation of EGFR treated with compound followed by diode laser irradiation at 3 J/cm2 by immunoblot analysis; type: functional, cell-based; summary of the method: as §2
[10] = Drug uptake in tumor of SCID mouse xenografted with human FaDu cells at 0.47 to 0.125 micromol/kg, iv pretreated with compound followed by light irradiation at a dose of 135 J/cm2 and 75 mW/cm2 and measured at 24 hrs by IVIS analysis; type: ADME, organism-based, Neoplasm; conditions: in vivo, dose 0.47-0.125 µmol/kg; summary of the method: as §3
[11] = Drug uptake in tumor of iv dosed SCID mouse xenografted with UMUC3 cells by fluorescence imaging analysis; conditions: in vivo
UMUC3 = experiment: Photosensitizing activity in human UMUC3 cells assessed as reduction in cell viability pretreated with compound for 24 hrs followed by light irradiation at 1 J/cm2 and measured after 48 hrs by MTT assay; type: functional, cell-based; conditions: UMUC3, light or radiation study
Summary of the method: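 Cells plated 0.01x10⁶ to 0.05x10⁶ cells/ml and allowed to adhere 24 h before photosensitizer was added, top dose 1600 nM with 2-fold serial dilutions. Plates received no light (0 J/cm²) or 1 J/cm² at 565 mW, 15 cm spot. After 48 h, MTT added for 3 h, formazan solubilized in DMSO and read at 570 nm; IC₅₀ fitted from dose-response.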

[12] = Drug uptake in liver of SCID mouse xenografted with human UMUC3 cells at 0.125 micromol/kg, iv pretreated with compound followed by light irradiation at a dose of 135 J/cm2 and 75 mW/cm2 measured after 2 to 24 hrs by IVIS analysis; type: ADME, organism-based; conditions: in vivo, time 2-24 hrs, dose 0.125 µmol/kg; summary of the method: as §4

CCC1=C(C)c2cc3[nH]c(cc4nc(c5c6[nH]c(cc1n2)c(C)c6C(=O)C5)[C@@H](CCC(=O)OC)[C@@H]4C)c(C)c3C(C)OCc1cccc(C#Cc2cccc(Nc3ncnc4cc(OCCOC)c(OCCOC)cc34)c2)c1 (some centres undefined)
Drug uptake [1]: Active
Activity (HN-85-1-3 [2]): Dose-dependent effect
Drug uptake [3]: Active
Drug uptake [4]: Active
Drug uptake [5]: Active
Drug uptake [6]: Active
IC50 (FaDu): 35.5 nM
Drug uptake [7]: Active
Drug uptake [8]: Active
Activity (HN-85-1-3 [9]): Dose-dependent effect
Drug uptake [10]: Active
Drug uptake [11]: Active
IC50 (UMUC3): 59.4 nM
Drug uptake [12]: Active
